AC50 and activity change, negative = toxicity data for 48 compounds are collected here from PubChem BioAssay AID504666 (Broad Institute, 2011).

SMILES strings stand for the structures. Where “and” joins values, the source holds several entries; their conditions need not be identical. Equal values may be shown once. Records with an inconclusive call do not appear. Calls of active or inactive are those of the source.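 The calls were made as follows: active = compounds lowering the viability signal in every test, with half-maximal concentration at most ten times the top dose; inconclusive = mixed test calls, a flat partial drop, or a poor fit; inactive = all tests inactive.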

The subject of one assay is HMLE_sh_eGFP viability, CellTiter-Glo luminescence, 72 h. The experiment in a line: viability loss in shGFP HMLE line – cell-based, CellTiter-Glo luminescence, 72 h, dry powder, set 6, counter-screen for breast cancer stem cell project, dose response (AID 504666).
Conditions: not given
The method, boiled down:
(§1)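 dosing = 100 nL pinned compound | system = HMLE_sh_eGFP cells | detection = CellTiter-Glo luminescence | times = ~70-74 h compound exposure, 37 °C | medium = serum-free culture medium for cell plating and exposure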
In the case of `CC(C)Cc1ccc(/C=C/C(=O)NC2=NCCS2)cc1`, the AC50 (usually the concentration giving half of the maximal activity seen) is 1.07 µM.

Turning to `CCc1ccc(/C=C/C(=O)NC2=NCCS2)cc1`, the AC50 was 28.3 µM.

As for `COc1cccc(OCc2ccc(C(=O)Nc3nc(C)cs3)o2)c1`, the concentration at half-maximal activity (AC50) was 1.65 µM.

In the case of `Cc1csc(NC(=O)c2ccc(COc3cccc(Cl)c3)o2)n1`, the AC50 was 9.15 µM.

For `Cc1csc(NCc2ccc(COc3ccccc3)o2)n1`, the AC50 was 20.7 µM.

Take `CC(C)c1ccc(/C=C/C(=O)Nc2nc(C(F)(F)F)cs2)cc1`: the AC50 is 8.98 µM.

As for `Cc1csc(NC(=O)c2ccoc2COc2ccccc2)n1`, the AC50 was 20.5 µM.

In the case of `Cc1csc(NC(=O)c2ccc(COCc3ccccc3)o2)n1`, the concentration at half-maximal activity (AC50) is 10.5 µM.

As to `CC(C)c1ccc(/C=C/C(=O)Nc2cncs2)cc1`, the AC50 was 9.59 µM.

`Cc1csc(NC(=O)c2ccc(COc3cccc(F)c3)o2)n1`: the concentration at half-maximal activity (AC50) is 18.6 µM.

For the compound `Cc1csc(NC(=O)c2ccc(COc3cccc(Oc4ccccc4)c3)o2)n1`, the AC50 is 0.738 µM.

Regarding `Cc1csc(NC(=O)c2ccc(COc3cccc(OC(F)(F)F)c3)o2)n1`, the half-maximal activity concentration (AC50) is 0.667 µM.

Consider `Cc1csc(NC(=O)c2ccc(COC3CCCCC3)o2)n1`, for which the half-maximal activity concentration (AC50) is 18.5 µM.

Regarding `COc1ccc(Cl)c(OCc2ccc(C(=O)Nc3nc(C)cs3)o2)c1`, the AC50 is 0.166 µM.

Consider `CC(C)c1ccc(C2CC2C(=O)NC2=NCCS2)cc1` (stereo not drawn), for which the concentration at half-maximal activity (AC50) was 23.9 µM.

Turning to `Cc1csc(NC(=O)c2coc(COc3ccccc3)c2)n1`, the AC50 was 2.78 µM.

With `CC(C)c1ccc(/C=C/C(=O)NC2=NCCS2)cc1`, the AC50 is 21.7 µM.

Turning to `N#Cc1csc(NC(=O)c2ccc(COc3ccccc3)o2)n1`, the concentration at half-maximal activity (AC50) is 23.1 µM.

For `Cc1csc(NC(=O)c2ccc(COc3ccccc3F)o2)n1`, the AC50 is 0.089 µM.

`O=C(Nc1nc2c(Cl)cccc2s1)c1ccc(COc2ccccc2)o1`: the AC50 was 31.3 µM.

As for `Cc1ccc(OCc2ccc(C(=O)Nc3nc(C)cs3)o2)cc1`, the AC50 is 6.79 µM.

Turning to `Cc1cccc(OCc2ccc(C(=O)Nc3nc(C)cs3)o2)c1`, the AC50 is 0.254 µM and 1.98 µM.

As to `COc1ccc2nc(NC(=O)c3ccc(COc4ccccc4)o3)sc2c1`, the AC50 is 2.54 µM.

Take `Cc1cc(Br)ccc1OCC(=O)N/N=C/c1ccc[nH]1`: the half-maximal activity concentration (AC50) is 17.7 µM.

Regarding `Cc1csc(NC(=O)c2ccc(CNc3ccccc3)o2)n1`, the AC50 is 2.62 µM.

Consider `Cc1csc(NC(=O)c2ccc(COc3cc(Cl)ccc3Cl)o2)n1`, for which the AC50 is 0.063 µM.

`Cc1csc(NC(=O)c2ccc(CCc3ccccc3)o2)n1`: the AC50 is 5.68 µM.

Take `Cc1csc(NC(=O)c2ccc(COc3ccccc3)o2)n1`: the AC50 is 21.1 µM.

Regarding `O=C(Nc1nc(C(F)(F)F)cs1)c1ccc(COc2ccccc2)o1`, the concentration at half-maximal activity (AC50) was 19.3 µM.

Consider `C/C(=C\C(=O)NC1=NCCS1)c1ccc(CC(C)C)cc1`, for which the AC50 was 27.4 µM.

Consider `COc1ccc(OCc2ccc(C(=O)Nc3nc(C)cs3)o2)c(F)c1`, for which the AC50 is 14.2 µM.

On to `CCOc1cccc(OCc2ccc(C(=O)Nc3nc(C)cs3)o2)c1`, for which the AC50 is 4.16 µM.

System in a further assay: not listed separately
Described as above. The note with it: HMLE_sh_eGFP viability, CellTiter-Glo luminescence, 72 h; at 19.5 µM (top of the series). In outline:
as §1
For orientation: Cellular ATP, detected with luciferase, serves as a proxy for viable cell number.
As to `O=C(Nc1nncs1)c1ccc(COc2ccccc2)o1`, the activity change, negative = toxicity was 8.89% (inactive).

In the case of `CC(C)NC(=O)c1ccc(COc2ccccc2)o1`, the activity change, negative = toxicity was 0.674% (inactive).

As to `COc1ccc(/C=C/C(=O)NC2=NCCS2)c(OC)c1`, the activity change, negative = toxicity was -4.82% (inactive).

Take `CCN(CC)C(=O)c1ccc(COc2ccccc2)o1`: the activity change, negative = toxicity is -2.12% (inactive).

Turning to `CC(C)c1ccc(/C=C/C(=O)N(C)C2=NCCS2)cc1`, the activity change, negative = toxicity is -2.24% (inactive).

On to `C/C(=C\C(=O)NC1=NCCS1)c1ccc(C)cc1`, for which the activity change, negative = toxicity was -6.97% (inactive).

Regarding `Cc1csc(NC(=O)c2ccc(COC(C)C)o2)n1`, the activity change, negative = toxicity was 7.01% (inactive).

Consider `Cc1coc(NC(=O)/C=C/c2ccc(C(C)C)cc2)n1`, for which the activity change, negative = toxicity was -9.8% (inactive).

As to `Cc1csc(NC(=O)c2ccc(COc3cccc(S(C)(=O)=O)c3)o2)n1`, the activity change, negative = toxicity was -5.74% (inactive).

Turning to `Cc1cc(C)c(OCC(=O)N/N=C/c2ccc[nH]2)c(C)c1`, the activity change, negative = toxicity is -14% (inactive).

On to `Cc1csc(NC(=O)c2ccc(CS(=O)(=O)c3ccccc3)o2)n1`, for which the activity change, negative = toxicity is 1.03% (inactive).

On to `Cc1coc(NC(=O)c2ccc(COc3ccccc3)o2)n1`, for which the activity change, negative = toxicity was -6.36% (inactive).

For `Cc1csc(NC(=O)c2ccc(COC(C)(C)C)o2)n1`, the activity change, negative = toxicity was -6.71% (inactive).

Still in this assay, the particulars now being: HMLE_sh_eGFP viability, CellTiter-Glo luminescence, 72 h; at 30 µM (top of the series).
Take `COc1ccc(OC)c2sc(NC(=O)c3ccc(COc4ccccc4)o3)nc12`: the activity change, negative = toxicity was -8.62% (inactive).

On to `Cc1ccc2cc(C(=O)NC3=NCCS3)n(C)c2c1`, for which the activity change, negative = toxicity was -2.52% (inactive).

For the compound `Cc1csc(NC(=O)c2cocc2COc2ccccc2)n1`, the activity change, negative = toxicity was 8.46% (inactive).
